Experimental data: ChEMBL document CHEMBL1121809, “Cyclic guanidines. 14. Imidazo[1,2-a]thienopyrimidin-2-one derivatives as blood platelet aggregation inhibitors” (J Med Chem, 1981)
Values joined by “and” are separate entries in the source; they are usually repeats but may differ in a detail not shown here. Equal values may be shown once.

Legend:
Rattus norvegicus [1] = species: Rattus norvegicus; assay: Inhibition of ADP-induced blood platelet aggregation in rat; type: functional
How it was run: (§1)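 Rat carotid citrated blood was spun at 230g for 7 min to give PRP, adjusted with PPP to about 5 × 10⁵ platelets/μL. Compound in saline or MeOH was added before 10 μM ADP in Tris-HCl/NaCl pH 7.4 with CaCl₂. Aggregation was read at 30 °C, 1100 rpm, as maximal ΔA. EC50 is the concentration giving 50% inhibition.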

Rattus norvegicus [2] = assay: Effect on heart rate in rat after an oral dose at 50 mg/kg; type: functional
How it was run: (§2)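 Male Wistar-Imamichi rats, 250 g, were given the compound orally at (50 mg/7.5 mL)/kg as a suspension in 0.5% CMC or 0.5% Tween 80. Systolic pressure and heart rate were taken by tail-cuff after prewarming at 55–60 °C for 3 min, before dosing and at set times after. Five rats per group, mean ± SD. Pressure is reported as decrease and heart rate as percent change.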

Rattus norvegicus [3] = assay: Effect on systolic blood pressure in rat after an oral dose at 50 mg/kg (5h after dose); type: functional, Artery; how it was run: as §2
Rattus norvegicus [4] = assay: (§3) Ex vivo inhibition of collagen-induced blood platelet aggregation in rat was measured 2 hr after oral administration of 50 mg/kg; type: functional
How it was run: (§4)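 Overnight-fasted rats were dosed orally at (50 mg/10 mL)/kg in 0.5% Tween 80; controls got vehicle at 10 mL/kg. PRP was made from carotid citrated blood 2 h later under pentobarbital. Collagen suspension (absorbance 0.270 at 420 nm) drove aggregation at 30 °C, 1100 rpm. Read-out was the initial maximal rate of absorbance fall (ΔA/min). Inhibition percent is versus controls; 5–7 rats, mean ± SD.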

Rattus norvegicus [5] = assay: Effect on heart rate in rat after an oral dose at 50 mg/kg (3h after dose); type: functional; how it was run: as §2
Rattus norvegicus [6] = assay: Effect on systolic blood pressure in rat after an oral dose at 50 mg/kg (3h after dose); type: functional, Artery; how it was run: as §2
Rattus norvegicus [7] = assay: Effect of compound on heart rate in rat after an oral dose at 50 mg/kg (24h after dose); Not mention; type: functional, organism-based; design: dose 50 mg/kg; how it was run: as §2
Rattus norvegicus [8] = assay: Effect on heart rate in rat after an oral dose at 50 mg/kg (4h after dose); type: functional; how it was run: as §2
Rattus norvegicus [9] = species: Rattus norvegicus; assay: In vitro inhibition of collagen-induced blood platelet aggregation; type: functional
How it was run: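 Rat PRP (about 5 × 10⁵ platelets/μL) was preincubated with compound added in saline or MeOH. Aggregation was started with bovine tendon collagen suspension in Tris buffer (absorbance 0.270 at 420 nm; lag 2–3 min). Read at 30 °C, 1100 rpm, as initial maximal rate ΔA/min. EC50 is the concentration giving 50% inhibition.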

Rattus norvegicus [10] = assay: Ex vivo inhibition of collagen-induced blood platelet aggregation in rat was measured 2 hr after administration of vehical alone; type: functional; how it was run: as §4
Rattus norvegicus [11] = assay: Effect on systolic blood pressure in rat after an oral dose at 50 mg/kg; type: functional, Artery; how it was run: as §2
Rattus norvegicus [12] = assay: Effect of compound on heart rate in rat after an oral dose at 50 mg/kg (5h after dose); type: functional; how it was run: as §2
Rattus norvegicus [13] = assay: Effect on systolic blood pressure in rat after an oral dose at 50 mg/kg (1h after dose); type: functional, Artery; how it was run: as §2
Rattus norvegicus [14] = species: Rattus norvegicus; assay: In vitro inhibition of ADP-induced blood platelet aggregation; type: functional; how it was run: as §1
Rattus norvegicus [15] = assay: Effect on heart rate in rat after an oral dose at 50 mg/kg (1h after dose); type: functional; how it was run: as §2
Rattus norvegicus [16] = species: Rattus norvegicus; assay: Inhibition of thrombin-induced blood platelet aggregation in rat; Not mention; type: functional
How it was run: (§5)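 Rat PRP was prepared from citrated carotid blood of male Wistar-Imamichi rats (250 g) under pentobarbital anesthesia, spun at 230g for 7 min, and adjusted with PPP to about 5 × 10⁵ platelets/μL. Aggregation was read turbidimetrically at 30 °C with 1100 rpm stirring. Compound in saline or MeOH was added before the agonist. EC50 was estimated from inhibition at three to six concentrations, as the mean of two to three experiments.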

Rattus norvegicus [17] = assay: Effect on systolic blood pressure in rat after an oral dose at 50 mg/kg (4h after dose); type: functional, Artery; how it was run: as §2
Rattus norvegicus [18] = assay: as §3; type: functional; how it was run: as §4
Rattus norvegicus [19] = assay: Effect of compound on systolic blood pressure in rat after an oral dose at 50 mg/kg (24h after dose); type: functional, Artery; how it was run: as §2
Rattus norvegicus [20] = species: Rattus norvegicus; assay: Inhibition of thrombin-induced blood platelet aggregation in rat; type: functional; how it was run: as §5
Rattus norvegicus [21] = assay: Effect of compound on heart rate in rat after an oral dose at 50 mg/kg (6h after dose); type: functional; how it was run: as §2
Rattus norvegicus [22] = assay: Effect on systolic blood pressure in rat after an oral dose at 50 mg/kg (6h after dose); type: functional, Artery; how it was run: as §2
Oryctolagus cuniculus = species: Oryctolagus cuniculus; assay: Inhibition of serotonin/epinephrine-induced blood platelet aggregation in rabbit; type: functional
How it was run: (§6)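 In vitro platelet aggregation test. EC50 was estimated from the inhibition rate at three to six compound concentrations and given as the mean of two to three experiments.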

Rattus norvegicus [23] = assay: Effect of compound on heart rate in rat after an oral dose at 50 mg/kg/5h after dose); type: functional; how it was run: as §2
Rattus norvegicus [24] = assay: Effect of compound on heart rate in rat after an oral dose at 50 mg/kg (24h after dose); type: functional; conditions: 50 mg/kg; how it was run: as §2
Rattus norvegicus [25] = species: Rattus norvegicus; assay: Inhibition of arachidonic acid-induced blood platelet aggregation in rat; type: functional
How it was run: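 Rat PRP was stimulated with arachidonic acid at 30 °C under stirring, with compound added before the agonist. EC50 was estimated from inhibition at three to six concentrations and is the mean of two to three experiments.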

Rattus norvegicus [26] = assay: Effect of compound on heart rate in rat after an oral dose at 50 mg/kg (2h after dose); type: functional; how it was run: as §2
[27] = Inhibition ofADP-induced blood platelet aggregation in human; type: functional; how it was run: as §6
[28] = Inhibition of collagen-induced blood platelet aggregation in human; type: functional
How it was run: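 In vitro aggregation used human platelets. EC50 was estimated from inhibition at three to six compound concentrations and is the mean of two to three experiments.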

Rattus norvegicus [29] = species: Rattus norvegicus; assay: Inhibition of ADP-induced blood platelet aggregation in rat after 6 hr; type: functional
How it was run: (§7)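 This is an ex vivo time course after a single oral 50 mg/kg dose in 0.5% Tween 80 to fasted rats, with PRP made at 3, 6 or 24 h; controls got vehicle 3 h before blood collection. ADP (10 μM) aggregation was read as extent ΔA at 30 °C. Percent inhibition is versus controls; 5–7 animals, mean ± SD.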

Rattus norvegicus [30] = species: Rattus norvegicus; assay: Inhibition of collagen-induced blood platelet aggregation in rat after 6 hrs; type: functional
How it was run: (§8)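 Fasted rats received one oral 50 mg/kg dose in 0.5% Tween 80, and PRP was prepared 3, 6 or 24 h later; vehicle controls were bled at 3 h. Collagen-induced aggregation was read as initial maximal rate ΔA/min at 30 °C. Percent inhibition is versus controls; 5–7 animals, mean ± SD.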

Rattus norvegicus [31] = species: Rattus norvegicus; assay: Inhibition of ADP-induced blood platelet aggregation in rat after 24 hr; type: functional; how it was run: as §7
Rattus norvegicus [32] = species: Rattus norvegicus; assay: Inhibition of collagen-induced blood platelet aggregation in rat after 3 hrs; type: functional; how it was run: as §8
Rattus norvegicus [33] = species: Rattus norvegicus; assay: Inhibition of collagen-induced blood platelet aggregation in rat after 24 hr; type: functional; how it was run: as §8
Rattus norvegicus [34] = species: Rattus norvegicus; assay: Inhibition of ADP-induced blood platelet aggregation in rat after 3 hr; type: functional; how it was run: as §7

CC1C(=O)NC2=Nc3sc4c(c3CN21)CCCC4.Cl (stereo not given)
EC50 (Rattus norvegicus [1]): 48 µM
Initial heart rate (Rattus norvegicus [2]): 440 bts min-1
Decrease in blood pressure (Rattus norvegicus [3]): 4
Delta A/min (Rattus norvegicus [4]): 0.002 ΔA/min
Change in heart rate (Rattus norvegicus [5]): 2%
Decrease in blood pressure (Rattus norvegicus [6]): 14
Change in heart rate (Rattus norvegicus [7]): Not mention
Change in heart rate (Rattus norvegicus [8]): 4%
EC50 (Rattus norvegicus [9]): 0.6 µM
Delta A/min (Rattus norvegicus [10]): 0.18
Initial blood pressure (Rattus norvegicus [11]): 128 mmHg
Change in heart rate (Rattus norvegicus [12]): 4%
Decrease in blood pressure (Rattus norvegicus [13]): 24
EC50 (Rattus norvegicus [14]): 48 µM
Change in heart rate (Rattus norvegicus [15]): 5%
EC50 (Rattus norvegicus [16]): Not mention
Decrease in blood pressure (Rattus norvegicus [17]): 11

Cc1cc2c(s1)NC1=NC(=O)CN1C2.Cl
Delta A/min (Rattus norvegicus [18]): 0.162 ΔA/min
EC50 (Rattus norvegicus [9]): 35 µM
EC50 (Rattus norvegicus [14]): 125 µM

Cl.O=C1CN2Cc3c(sc4c3CCC4)N=C2N1
Delta A/min (Rattus norvegicus [18]): 0.072 ΔA/min
EC50 (Rattus norvegicus [9]): 0.25 µM
EC50 (Rattus norvegicus [14]): 40 µM

Cc1cccc2c1CN1CC(=O)NC1=N2
Initial heart rate (Rattus norvegicus [2]): 464 bts min-1
Decrease in blood pressure (Rattus norvegicus [3]): 34
Decrease in blood pressure (Rattus norvegicus [19]): 12
EC50 (Rattus norvegicus [20]): 3 µM
Change in heart rate (Rattus norvegicus [5]): 17%
Change in heart rate (Rattus norvegicus [21]): 19%
Decrease in blood pressure (Rattus norvegicus [6]): 26
Decrease in blood pressure (Rattus norvegicus [22]): 35
Delta A/min (Rattus norvegicus [18]): 0.11 ΔA/min
EC50 (Oryctolagus cuniculus): 3 µM
Change in heart rate (Rattus norvegicus [23]): 18%
Change in heart rate (Rattus norvegicus [24]): 19% and -1%
EC50 (Rattus norvegicus [25]): 0.5 µM
EC50 (Rattus norvegicus [9]): 0.8 µM
Delta A/min (Rattus norvegicus [10]): 0.244
Change in heart rate (Rattus norvegicus [26]): 20%
Decrease in blood pressure (Rattus norvegicus [13]): 23
EC50 (Rattus norvegicus [14]): 5 µM
Change in heart rate (Rattus norvegicus [15]): 18%
EC50 [27]: 1.7 µM and 10 µM
EC50 [28]: 0.7 µM

Cl.O=C1CN2Cc3c(-c4ccccc4)csc3NC2=N1
Delta A/min (Rattus norvegicus [18]): 0.198 ΔA/min
EC50 (Rattus norvegicus [9]): 20 µM
EC50 (Rattus norvegicus [14]): 120 µM

Cc1c(Cl)sc2c1CN1CC(=O)NC1=N2.Cl
Delta A/min (Rattus norvegicus [29]): 0.121
Delta A/min (Rattus norvegicus [30]): 0.166
Delta A/min (Rattus norvegicus [18]): 0.222 ΔA/min
EC50 (Rattus norvegicus [9]): 1.9 µM
Delta A/min (Rattus norvegicus [31]): 0.122
Delta A/min (Rattus norvegicus [32]): 0.077
EC50 (Rattus norvegicus [14]): 4.2 µM
Delta A/min (Rattus norvegicus [33]): 0.166
Delta A/min (Rattus norvegicus [34]): 0.106

Cc1csc2c1CN1CC(=O)NC1=N2.Cl
Delta A/min (Rattus norvegicus [18]): 0.188 ΔA/min
EC50 (Rattus norvegicus [9]): 15 µM
EC50 (Rattus norvegicus [14]): 19 µM

CCCCCc1sc2c(c1C)CN1CC(=O)NC1=N2.Cl
Delta A/min (Rattus norvegicus [18]): 0.002 ΔA/min
EC50 (Rattus norvegicus [9]): 0.19 µM
EC50 (Rattus norvegicus [14]): 2 µM

Cc1sc2c(c1Cl)CN1CC(=O)NC1=N2.Cl
Delta A/min (Rattus norvegicus [18]): 0.28 ΔA/min
EC50 (Rattus norvegicus [9]): 17 µM
EC50 (Rattus norvegicus [14]): 36 µM
